The source made the active and inactive calls. The rule behind the calls is not given here.
Columns and labels:
[1] = Aqueous solubility of the compound in water by HPLC method; assay type: physicochemical
HL-60 [2] = assay: Growth inhibition of human HL60 cells at 5 uM after 48 hrs by MTT assay relative to control; assay type: functional; settings: for inhibition of growth at 5 µM: HL-60, 48 h, read-out: GI
HL-60 [3] = assay: Growth inhibition of human HL60 cells at 20 uM after 48 hrs by MTT assay relative to control; assay type: functional; settings: for inhibition of growth at 20 µM: HL-60, 48 h, read-out: GI
HL-60 [4] = assay: Growth inhibition of human HL60 cells at 1.25 uM after 48 hrs by MTT assay relative to control; assay type: functional; settings: for inhibition of growth at 1.25 µM: HL-60, 48 h, read-out: GI
HL-60 [5] = assay: Growth inhibition of human HL60 cells at 2.5 uM after 48 hrs by MTT assay relative to control; assay type: functional; settings: for inhibition of growth at 2.5 µM: HL-60, 48 h, read-out: GI
HL-60 [6] = assay: Growth inhibition of human HL60 cells at 0.63 uM after 48 hrs by MTT assay relative to control; assay type: functional; settings: for inhibition of growth at 0.63 µM: HL-60, 48 h, read-out: GI
HL-60 [7] = assay: Growth inhibition of human HL60 cells at 40 uM after 48 hrs by MTT assay relative to control; assay type: functional; settings: for inhibition of growth at 40 µM: HL-60, 48 h, read-out: GI
HL-60 [8] = assay: Growth inhibition of human HL60 cells after 48 hrs by MTT assay; assay type: functional, cell-based; settings: HL-60, 48 h
Method in brief: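 HL-60 human promyelocytic leukemia cells; proliferation inhibition of the cells measured and reported as IC50; values are mean ± SE of at least three independent experiments.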

HL-60 [9] = assay: Growth inhibition of human HL60 cells at 10 uM after 48 hrs by MTT assay relative to control; assay type: functional; settings: for inhibition of growth at 10 µM: HL-60, 48 h, read-out: GI
HL-60 [10] = assay: Induction of apoptosis in human HL60 cells assessed as downregulation of Bcl2 expression up to 80 uM after 24 hrs by Western blot method; assay type: functional, cell-based
Method in brief: (§1)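 HL-60 cells treated at different concentrations; lysates probed with specific antibodies against procaspase-3, cleaved caspase-9, PARP, Bcl-2, phospho-P70S6K and phospho-Akt; actin used as loading control.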

HL-60 [11] = assay: Induction of apoptosis in human HL60 cells assessed as necrotic cells at 80 uM after 24 hrs by Annexin V-PE/7AAD staining based flow cytometry (reference value: 1.08%); assay type: functional
[12] = biological target: Serine/threonine-protein kinase mTOR (Homo sapiens) (UniProt P42345); assay: Inhibition of mTOR in human HL60 cells assessed as reduction in P70S6K phosphorylation at Thr389-residue up to 80 uM after 24 hrs by Western blot method; assay type: cell-based; method in brief: as §1
Homo sapiens = species: Homo sapiens; assay: Inhibition of PI3K in human HL60 cells assessed as reduction in Akt phosphorylation at Ser473-residue up to 80 uM after 24 hrs by Western blot method; assay type: cell-based; method in brief: as §1
HL-60 [13] = assay: Induction of apoptosis in human HL60 cells assessed as downregulation of procaspase-3 expression after 24 hrs by Western blot method; assay type: functional, cell-based; method in brief: as §1
HL-60 [14] = assay: Induction of apoptosis in human HL60 cells assessed as live cells at 80 uM after 24 hrs by Annexin V-PE/7AAD staining based flow cytometry (reference value: 90.9%); assay type: functional
HL-60 [15] = assay: Induction of apoptosis in human HL60 cells assessed as early apoptotic cells at 80 uM after 24 hrs by Annexin V-PE/7AAD staining based flow cytometry (reference value: 4.42%); assay type: functional
HL-60 [16] = assay: Induction of apoptosis in human HL60 cells assessed as late apoptotic cells at 80 uM after 24 hrs by Annexin V-PE/7AAD staining based flow cytometry (reference value: 3.64%); assay type: functional
HL-60 [17] = assay: Induction of apoptosis in human HL60 cells assessed as caspase-9 cleavage after 24 hrs by Western blot method; assay type: functional, cell-based; method in brief: as §1
HL-60 [18] = assay: Induction of apoptosis in human HL60 cells assessed as PARP cleavage up to 80 uM after 24 hrs by Western blot method; assay type: functional, cell-based; method in brief: as §1

| Structure (SMILES) | IC50 (HL-60 [8]) | inhibition of growth at 5 µM (HL-60 [2]) | inhibition of growth at 20 µM (HL-60 [3]) | inhibition of growth at 1.25 µM (HL-60 [4]) | inhibition of growth at 2.5 µM (HL-60 [5]) | inhibition of growth at 0.63 µM (HL-60 [6]) | inhibition of growth at 40 µM (HL-60 [7]) | inhibition of growth at 10 µM (HL-60 [9]) | growth inhibition (GI) (HL-60 [2]) | growth inhibition (GI) (HL-60 [4]) | growth inhibition (GI) (HL-60 [5]) | growth inhibition (GI) (HL-60 [6]) | growth inhibition (GI) (HL-60 [9]) | other results |
| --- | --- | --- | --- | --- | --- | --- | --- | --- | --- | --- | --- | --- | --- | --- |
| C[C@H]1[C@H](C)CC[C@]2(C(=O)N3CCNCC3)CC[C@]3(C)C(=CC[C@@H]4[C@@]5(C)Cc6cn[nH]c6C(C)(C)[C@@H]5CC[C@]43C)[C@H]12.Cl |  |  |  |  |  |  |  |  |  |  |  |  |  | solubility [1]: > 150 µg/mL |
| C[C@H]1[C@H](C)CC[C@]2(C(=O)O)CC[C@]3(C)C(=CC[C@@H]4[C@@]5(C)CC[C@H](O)C(C)(C)[C@@H]5CC[C@]43C)[C@H]12 [URSOLIC ACID] | > 40 µM |  |  |  |  |  |  |  | inactive | inactive | inactive | inactive | inactive | Activity (HL-60 [10]): inactive; Activity (HL-60 [11]): 0.835%; inhibition [12]: Active; inhibition (Homo sapiens): Active; Activity (HL-60 [13]): Dose-dependent effect; Activity (HL-60 [14]): 83.4%; growth inhibition (GI) (HL-60 [3]): inactive; Activity (HL-60 [15]): 13.3%; Activity (HL-60 [16]): 2.43%; growth inhibition (GI) (HL-60 [7]): inactive; Activity (HL-60 [17]): Dose-dependent effect; Activity (HL-60 [18]): Active |
| C[C@H]1[C@H](C)CC[C@]2(C(=O)O)CC[C@]3(C)C(=CC[C@@H]4[C@@]5(C)Cc6sc(N)nc6C(C)(C)[C@@H]5CC[C@]43C)[C@H]12 | 40 µM |  | 12.9% |  |  |  | 59.2% |  | inactive | inactive | inactive | inactive | inactive |  |
| C[C@H]1[C@H](C)CC[C@]2(C(=O)O)CC[C@]3(C)C(=CC[C@@H]4[C@@]5(C)CCC(=O)C(C)(C)[C@@H]5CC[C@]43C)[C@H]12 [URSONIC ACID] | > 40 µM |  |  |  |  |  |  |  | inactive | inactive | inactive | inactive | inactive | growth inhibition (GI) (HL-60 [3]): inactive; growth inhibition (GI) (HL-60 [7]): inactive |

The next lines start with results.

| IC50 (HL-60 [8]) | Structure (SMILES) | inhibition of growth at 5 µM (HL-60 [2]) | inhibition of growth at 20 µM (HL-60 [3]) | inhibition of growth at 1.25 µM (HL-60 [4]) | inhibition of growth at 2.5 µM (HL-60 [5]) | inhibition of growth at 0.63 µM (HL-60 [6]) | inhibition of growth at 40 µM (HL-60 [7]) | inhibition of growth at 10 µM (HL-60 [9]) | growth inhibition (GI) (HL-60 [2]) | growth inhibition (GI) (HL-60 [4]) | growth inhibition (GI) (HL-60 [5]) | growth inhibition (GI) (HL-60 [6]) | growth inhibition (GI) (HL-60 [9]) | other results |
| --- | --- | --- | --- | --- | --- | --- | --- | --- | --- | --- | --- | --- | --- | --- |
| 2.64 µM | C[C@H]1[C@H](C)CC[C@]2(C(=O)N3CCNCC3)CC[C@]3(C)C(=CC[C@@H]4[C@@]5(C)CCC(=O)C(C)(C)[C@@H]5CC[C@]43C)[C@H]12 | 82.2% | 92.5% | 22.5% | 43.7% | 10.6% | 94.8% | 92.7% |  |  |  |  |  |  |
| 7.04 µM | C[C@H]1[C@H](C)CC[C@]2(C(=O)N(CCO)CCO)CC[C@]3(C)C(=CC[C@@H]4[C@@]5(C)CCC(=O)C(C)(C)[C@@H]5CC[C@]43C)[C@H]12 | 26.7% | 86.5% | 8.43% | 12.4% | 9.32% | 92.7% | 53.7% |  |  |  |  |  |  |
| < 0.63 µM | COc1cccc2c1C(=O)c1c(O)c3c(c(O)c1C2=O)C[C@@](O)(C(=O)CO)C[C@@H]3O[C@H]1C[C@H](N)[C@H](O)[C@H](C)O1 [DOXORUBICIN] | 95.4% | > 99% | 82.5% | 85.6% | 80.8% | > 99% | > 99% |  |  |  |  |  |  |

— ChEMBL document CHEMBL4002606, “Discovery of FZU-03,010 as a self-assembling anticancer amphiphile for acute myeloid leukemia” (Bioorg Med Chem Lett, 2017)
